From ChEMBL document CHEMBL1158613, “Novel trivalent anti-influenza reagent” (Bioorg Med Chem Lett, 2010)
The source made the active and inactive calls. No cut-off for these calls is given here.

How the values were obtained:
[1] = Aqueous solubility of the compound; format: physicochemical; conditions: buffer
Influenza A virus [2] = test: Antiviral activity against Influenza A/PR/8/1934 (H1N1) infected in MDCK cells assessed as of viral plaque formation at 4 degC relative to control; format: functional, A/Puerto Rico/8/1934(H1N1)
Procedure, shortened: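 Plaque reduction assay in MDCK cells infected with A/PR/8/1934 (H1N1), with compound at 400 μM during virus adsorption at 4 °C. Plaques were counted and expressed as a percentage of the virus-only control. Uninoculated cells served as the no-virus control. Single concentration only, with no dose range.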

Influenza A virus [3] = test: Antiviral activity against Influenza A/PR/8/1934 (H1N1) infected in MDCK cells assessed as viral plaque formation at 35 degC relative to control; format: functional, A/Puerto Rico/8/1934(H1N1)
Procedure, shortened: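 Plaque reduction assay in MDCK cells with A/PR/8/1934 (H1N1), with compound at 400 μM present during virus adsorption at 35 °C. The plaque count is given as a percentage of plaques in the virus-only control, and uninoculated cells were the blank. A single concentration was tested.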

Influenza A virus [4] = test: Inhibition of Influenza A/PR/8/1934 (H1N1)-induced hemagglutinination of chicken RBC; format: functional, organism-based; conditions: A/Puerto Rico/8/1934(H1N1)

Compound	solubility [1]	Activity (Influenza A virus [2]) [%]	Activity (Influenza A virus [3]) [%]	inhibition (Influenza A virus [4])
NC(CCC(=O)NCCCCCCO[C@@H]1O[C@H](CO)[C@@H](O[C@@H]2O[C@H](CO)[C@H](O)[C@H](O)[C@H]2O)[C@@H](O)[C@H]1O)C(=O)NCCOCCOCCC(=O)Nc1ccc(C(c2ccc(NC(=O)CCOCCOCCNC(=O)C(N)CCC(=O)NCCCCCCO[C@@H]3O[C@H](CO)[C@@H](O[C@@H]4O[C@H](CO)[C@H](O)[C@H](O)[C@H]4O)[C@@H](O)[C@H]3O)cc2)c2ccc(NC(=O)CCOCCOCCNC(=O)C(N)CCC(=O)NCCCCCCO[C@@H]3O[C@H](CO)[C@@H](O[C@@H]4O[C@H](CO)[C@H](O)[C@H](O)[C@H]4O)[C@@H](O)[C@H]3O)cc2)cc1 (some centres undefined)	Soluble	100	100	
CC(=O)N[C@H]1[C@@H]([C@@H](O)[C@H](O)CO)O[C@](O[C@H]2[C@@H](O)[C@@H](CO)O[C@@H](O[C@H]3[C@@H](O)[C@@H](O)[C@H](OCCCCCCNC(=O)CCC(N)C(=O)NCCOCCOCCOc4ccc(C(c5ccc(OCCOCCOCCNC(=O)C(N)CCC(=O)NCCCCCCO[C@@H]6O[C@H](CO)[C@@H](O[C@@H]7O[C@H](CO)[C@H](O)[C@H](O[C@@]8(C(=O)O)C[C@H](O)[C@@H](NC(C)=O)[C@@H]([C@@H](O)[C@H](O)CO)O8)[C@H]7O)[C@@H](O)[C@H]6O)cc5)c5ccc(OCCOCCOCCNC(=O)C(N)CCC(=O)NCCCCCCO[C@@H]6O[C@H](CO)[C@@H](O[C@@H]7O[C@H](CO)[C@H](O)[C@H](O[C@@]8(C(=O)O)C[C@H](O)[C@@H](NC(C)=O)[C@@H]([C@@H](O)[C@H](O)CO)O8)[C@H]7O)[C@@H](O)[C@H]6O)cc5)cc4)O[C@@H]3CO)[C@@H]2O)(C(=O)O)C[C@@H]1O (some centres undefined)	Soluble	15.5	45.6	inactive
CC(=O)N[C@H]1[C@@H]([C@@H](O)[C@H](O)CO)O[C@](O[C@H]2[C@@H](O)[C@@H](CO)O[C@@H](O[C@H]3[C@@H](O)[C@@H](O)[C@H](OCCCCCCNC(=O)CCC(N)C(=O)NCCOCCOCCC(=O)Nc4ccc(C(c5ccc(NC(=O)CCOCCOCCNC(=O)C(N)CCC(=O)NCCCCCCO[C@@H]6O[C@H](CO)[C@@H](O[C@@H]7O[C@H](CO)[C@H](O)[C@H](O[C@@]8(C(=O)O)C[C@H](O)[C@@H](NC(C)=O)[C@@H]([C@@H](O)[C@H](O)CO)O8)[C@H]7O)[C@@H](O)[C@H]6O)cc5)c5ccc(NC(=O)CCOCCOCCNC(=O)C(N)CCC(=O)NCCCCCCO[C@@H]6O[C@H](CO)[C@@H](O[C@@H]7O[C@H](CO)[C@H](O)[C@H](O[C@@]8(C(=O)O)C[C@H](O)[C@@H](NC(C)=O)[C@@H]([C@@H](O)[C@H](O)CO)O8)[C@H]7O)[C@@H](O)[C@H]6O)cc5)cc4)O[C@@H]3CO)[C@@H]2O)(C(=O)O)C[C@@H]1O (some centres undefined)	Soluble	67.2	56.6	inactive
NC(CCC(=O)NCCCCCCO[C@@H]1O[C@H](CO)[C@@H](O[C@@H]2O[C@H](CO)[C@H](O)[C@H](O)[C@H]2O)[C@@H](O)[C@H]1O)C(=O)NCCOCCOCCOc1ccc(C(c2ccc(OCCOCCOCCNC(=O)C(N)CCC(=O)NCCCCCCO[C@@H]3O[C@H](CO)[C@@H](O[C@@H]4O[C@H](CO)[C@H](O)[C@H](O)[C@H]4O)[C@@H](O)[C@H]3O)cc2)c2ccc(OCCOCCOCCNC(=O)C(N)CCC(=O)NCCCCCCO[C@@H]3O[C@H](CO)[C@@H](O[C@@H]4O[C@H](CO)[C@H](O)[C@H](O)[C@H]4O)[C@@H](O)[C@H]3O)cc2)cc1 (some centres undefined)	Soluble	72.4	77.1	
